Measurements reported in ChEMBL document CHEMBL4699388, “Antiproliferative activities of tricyclic amides derived from beta-caryophyllene via the Ritter reaction against MDA-MB-231 breast cancer cells” (RSC Med Chem, 2020).
One block for each compound: values may come before it. Calls of active or inactive are those of the source. No cut-off for these calls is given here.

Assays:
[1] = test system: MDA-MB-231; assay: Antiproliferative activity against human MDA-MB-231 cells assessed as reduction in cell viability measured after 48 hrs by MTS assay; format: functional, cell-based; settings: MDA-MB-231, 48 h
In short: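 Concentration–response in MDA-MB-231 cells across a wide concentration range. The dose–response data are used to calculate IC50 for proliferation (MTS).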

[2] = test system: MDA-MB-231; assay: Antiproliferative activity against human MDA-MB-231 cells assessed as reduction in cell viability at 25 to 50 uM measured after 48 hrs by MTS assay; format: functional, cell-based; settings: dose microM 25-50, time 48.0 hrs
In short: (§1)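 MDA-MB-231 cells exposed to compounds at 25 and 50 μM for 48 h. Viability is compared with a DMSO-treated control. Mean ± SEM from three separate experiments; significance vs control.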

[3] = test system: Vero; assay: Cytotoxicity against African green monkey Vero cells assessed as reduction in cell viability measured at 168 uM after 72 hrs by resazurin assay relative to control; format: cell-based; settings: chlorocebus sabaeus
[4] = test system: MDA-MB-231; assay: Induction of apoptosis in human MDA-MB-231 cells assessed as late apoptotic cells at 20 uM measured after 48 hrs by annexicV-FITC/propidium iodide staining based flow cytometry analysis (reference value: 4.4 %); format: functional
[5] = test system: MDA-MB-231; assay: Induction of apoptosis in human MDA-MB-231 cells assessed as early apoptotic cells at 20 uM measured after 48 hrs by annexicV-FITC/propidium iodide staining based flow cytometry analysis (reference value: 5.8 %); format: functional
[6] = test system: MDA-MB-231; assay: Induction of apoptosis in human MDA-MB-231 cells assessed as necrotic cells at 20 uM measured after 48 hrs by annexicV-FITC/propidium iodide staining based flow cytometry analysis (reference value: 2.4 %); format: functional
[7] = test system: Vero; assay: Cytotoxicity against African green monkey Vero cells assessed as reduction in cell viability measured after 72 hrs by resazurin assay; format: cell-based; settings: chlorocebus sabaeus
[8] = test system: MDA-MB-231; assay: Induction of apoptosis in human MDA-MB-231 cells assessed as healthy cells at 20 uM measured after 48 hrs by annexicV-FITC/propidium iodide staining based flow cytometry analysis (reference value: 87.4 %); format: functional
[9] = test system: MDA-MB-231; assay: Antiproliferative activity against human MDA-MB-231 cells assessed as reduction in cell viability at 5 uM measured after 48 hrs by MTS assay; format: functional, cell-based
[10] = Selectivity ratio of cytotoxicity against African green monkey Vero cells assessed as reduction in cell viability measured after 72 hrs by resazurin assay to antiproliferative activity against human MDA-MB-231 cells assessed as reduction in cell viability measured after 48 hrs by MTS assay; format: toxicity, cell-based; settings: Vero cells versus MDA-MB-231 cells
[11] = test system: MDA-MB-231; assay: Cell cycle arrest in human MDA-MB-231 cells at 10 uM measured after 24 hrs by RNaseA/propidium iodide staining based flow cytometry analysis; format: functional
In short: (§2)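 MDA-MB-231 cells treated 24 h with 10 μM or 9 μM test agent or DMSO control. Cell cycle distribution is read by flow cytometry and expressed as percentage change from control. Mean ± SEM, three separate experiments; p vs DMSO control.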

[12] = test system: MDA-MB-231; assay: Antiproliferative activity against human MDA-MB-231 cells assessed as reduction in cell viability at 50 uM measured after 48 hrs by MTS assay; format: functional, cell-based; in short: as §1
[13] = Aqueous solubility of the compound; format: physicochemical; settings: buffer
[14] = test system: MDA-MB-231; assay: Cell cycle arrest in human MDA-MB-231 cells assessed as accumulation at G2/M phase at 9 uM measured after 24 hrs by RNaseA/propidium iodide staining based flow cytometry analysis relative to control; format: functional; in short: as §2
[15] = test system: MDA-MB-231; assay: Induction of apoptotic cell death in human MDA-MB-231 cells at 20 uM measured after 48 hrs by annexicV-FITC/propidium iodide staining based flow cytometry analysis; format: functional
[16] = test system: MDA-MB-231; assay: Cell cycle arrest in human MDA-MB-231 cells assessed as decrease in cell population at G0/G1 phase at 9 uM measured after 24 hrs by RNaseA/propidium iodide staining based flow cytometry analysis; format: functional; in short: as §2
[17] = test system: Vero; assay: Cytotoxicity against African green monkey Vero cells assessed as reduction in cell viability measured at 129 uM after 72 hrs by resazurin assay relative to control; format: cell-based; settings: chlorocebus sabaeus

Structure (SMILES): CC1(C)C[C@H]2[C@H]1CC[C@@]1(C)CCC[C@]2(N)C1
IC50 [1]: 34.9 µM | Activity [2]: Active

Structure (SMILES): CCCN[C@]12CCC[C@](C)(CC[C@@H]3[C@@H]1CC3(C)C)C2
IC50 [1]: 45.9 µM | Activity [2]: Active

Structure (SMILES): CC1(C)C[C@H](NC(=O)CCl)[C@]23CCC[C@@](C)(CC[C@@H]12)C3
Activity [3]: 89% | Activity [4]: 13.9% | IC50 [1]: 9.7 µM | Activity [5]: 9.9% | Activity [6]: 18.4% | Activity [7]: 168 µM | Activity [8]: 57.8% | inhibition [9]: Active | selectivity ratio [10]: 33 | Activity [11]: inactive | Activity [2]: Active

Structure (SMILES): CCCCCN[C@]12CCC[C@](C)(CC[C@@H]3[C@@H]1CC3(C)C)C2
Activity [12]: Active | solubility [13]: Insoluble

Structure (SMILES): CC1(C)C[C@H](NC(=O)CCl)[C@]23CC[C@@H](NC(=O)CCl)[C@@](C)(CC[C@@H]12)C3
Activity [14]: 91% | Activity [4]: 74.3% | IC50 [1]: 8.2 µM | Activity [5]: 13.5% | Activity [15]: Active | Activity [6]: 4.6% | Activity [7]: 129 µM | Activity [16]: Active | Activity [8]: 7.6% | inhibition [9]: Active | selectivity ratio [10]: 25 | Activity [17]: 88% | Activity [2]: Active

Further lines, with some results ahead:

IC50 [1]: 55.3 µM
Structure (SMILES): CCCCC(=O)N[C@]12CCC[C@](C)(CC[C@@H]3[C@@H]1CC3(C)C)C2
Activity [2]: Active

IC50 [1]: 21.4 µM
Structure (SMILES): CC1(C)C[C@H]2[C@H]1CC[C@@]1(C)CCC[C@]2(NC(=O)CCl)C1
Activity [2]: Active

IC50 [1]: 37.3 µM
Structure (SMILES): CCCCN[C@]12CCC[C@](C)(CC[C@@H]3[C@@H]1CC3(C)C)C2
Activity [2]: Active

IC50 [1]: 23.6 µM
Structure (SMILES): CC1(C)C[C@H](NCc2ccccc2)[C@]23CCC[C@@](C)(CC[C@@H]12)C3
Activity [2]: Active
